The source made the active and inactive calls. The calls are words filed in the database; no cut-off is given here.
Assays:
K-562R [1] = test: Antiproliferative activity against T315I mutant expressing human K-562R cells assessed as inhibition of cell proliferation incubated for 48 hrs by MTT assay; assay type: functional, cell-based
Outline: (§1)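 MTT growth assay. K562 and K562R (T315I) cells grown in RPMI 1640 with 10% FBS. Hek293 and EA.hy926 cells grown in DMEM with 10% FBS. About 2.5 × 10^3 exponential-phase cells per well, preincubated 12 h at 37 °C in 5% CO2. Serially diluted compounds added for 48 h, then MTT at 0.5 mg/mL final for 4 h. Formazan dissolved in DMSO, A490 read, IC50 calculated from inhibition ratios.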

Bcr/Abl fusion protein [2] = molecular target: Bcr/Abl fusion protein (Homo sapiens, UniProt P00519); test: Inhibition of wild type Bcr-Abl (unknown origin) incubated for 1 hr in presence of ATP by ADP-Glo kinase assay; assay type: protein assay
Bcr/Abl fusion protein [3] = molecular target: Bcr/Abl fusion protein (Homo sapiens, UniProt P00519, T315I); test: Inhibition of wild type Bcr-Abl T315I mutant (unknown origin) incubated for 1 hr in presence of ATP by ADP-Glo kinase assay; assay type: protein assay
K562 [4] = test: Antiproliferative activity against human K562 cells assessed as inhibition of cell proliferation incubated for 48 hrs by MTT assay; assay type: functional, cell-based; conditions: K562, 48 h; outline: as §1
HEK293 = test: Cytotoxicity against human HEK293 cells assessed as cell growth inhibition incubated for 48 hrs by MTT assay; assay type: cell-based; conditions: hek293, 48 h; outline: as §1
EA.hy 926 = test: Cytotoxicity against human EA.hy926 cells assessed as cell growth inhibition incubated for 48 hrs by MTT assay; assay type: cell-based; conditions: ea.hy 926, 48 h; outline: as §1
K562 [5] = test: Induction of apoptosis in human K562 cells assessed as viable cells at 1 uM after 48 hrs by annexinV/FITC-propidium iodide staining based flow cytometry (reference value: 84.19 %); assay type: functional; conditions: read-out: Activity
K562 [6] = test: Induction of apoptosis in human K562 cells assessed as early apoptotic cells at 1 uM after 48 hrs by annexinV/FITC-propidium iodide staining based flow cytometry (reference value: 2.98 %); assay type: functional
K562 [7] = test: Induction of apoptosis in human K562 cells assessed as late apoptotic cells at 1 uM after 48 hrs by annexinV/FITC-propidium iodide staining based flow cytometry (reference value: 12.60 %); assay type: functional
K562 [8] = test: Induction of apoptosis in human K562 cells assessed as necrotic cells at 1 uM after 48 hrs by annexinV/FITC-propidium iodide staining based flow cytometry (reference value: 0.23 %); assay type: functional
K562 [9] = test: Induction of apoptosis in human K562 cells assessed as viable cells at 10 uM after 48 hrs by annexinV/FITC-propidium iodide staining based flow cytometry (reference value: 84.19 %); assay type: functional; conditions: read-out: Activity
K562 [10] = test: Induction of apoptosis in human K562 cells assessed as early apoptotic cells at 10 uM after 48 hrs by annexinV/FITC-propidium iodide staining based flow cytometry (reference value: 2.98 %); assay type: functional
K562 [11] = test: Induction of apoptosis in human K562 cells assessed as late apoptotic cells at 10 uM after 48 hrs by annexinV/FITC-propidium iodide staining based flow cytometry (reference value: 12.60 %); assay type: functional
K562 [12] = test: Induction of apoptosis in human K562 cells assessed as necrotic cells at 10 uM after 48 hrs by annexinV/FITC-propidium iodide staining based flow cytometry (reference value: 0.23 %); assay type: functional
K562 [13] = test: Induction of apoptosis in human K562 cells assessed as viable cells at 20 uM after 48 hrs by annexinV/FITC-propidium iodide staining based flow cytometry (reference value: 84.19 %); assay type: functional; conditions: read-out: Activity
K562 [14] = test: Induction of apoptosis in human K562 cells assessed as early apoptotic cells at 20 uM after 48 hrs by annexinV/FITC-propidium iodide staining based flow cytometry (reference value: 2.98 %); assay type: functional
K562 [15] = test: Induction of apoptosis in human K562 cells assessed as late apoptotic cells at 20 uM after 48 hrs by annexinV/FITC-propidium iodide staining based flow cytometry (reference value: 12.60 %); assay type: functional
K562 [16] = test: Induction of apoptosis in human K562 cells assessed as necrotic cells at 20 uM after 48 hrs by annexinV/FITC-propidium iodide staining based flow cytometry (reference value: 0.23 %); assay type: functional
[17] = molecular target: T1, Bcr/Abl fusion protein (Homo sapiens) (UniProt P00519+P11274); test: Inhibition of Bcr-Abl in human K562 cells assessed as decrease in tyrosine phosphorylation measured after 48 hrs by Western blot analysis; assay type: cell-based; conditions: dose 1-15 µM
Outline: (§2)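 Western blot. K562 cells treated 48 h with DMSO vehicle or compound at 1, 5, 10 or 15 µM. Lysates were normalized by BCA and equal protein run on SDS-PAGE, then transferred to PVDF and blocked in 5% milk/TBS-0.1% Tween-20. Probed overnight at 4 °C with p-Bcr-Abl and GAPDH antibodies, then with HRP secondaries for 2 h at room temperature. Read-out was p-Bcr-Abl/GAPDH ratio.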

[18] = molecular target: T1, Bcr/Abl fusion protein (Homo sapiens); test: Inhibition of Bcr-Abl phosphorylation in human K562 cells at 10 uM measured after 48 hrs by Western blot analysis; assay type: cell-based; outline: as §2
K-562R [19] = test: Antiproliferative activity against T315I mutant expressing human K-562R cells assessed as inhibition of cell proliferation at 100 uM incubated for 48 hrs by MTT assay relative to control; assay type: functional; outline: as §1

Row | Structure (SMILES) | IC50 (Bcr/Abl fusion protein [2]) [µM] | IC50 (Bcr/Abl fusion protein [3]) [µM] | IC50 (K562 [4]) [µM] | other results
1 | Cc1ccc(C(=O)Nc2ccc(CN3CCN(C)CC3)c(C(F)(F)F)c2)cc1C#Cc1cnc2cccnn12 [PONATINIB] | – | – | – | IC50 (K-562R [1]): 0.093 µM
2 | CN(C)CCNC(=O)c1cncc(-c2ccc(C(=O)N[C@H]3CN[C@@H](C(=O)Nc4ccc(Cl)c(C(F)(F)F)c4)C3)cc2)c1 | 4.23 | 22.1 | 4.56 | –
3 | C[C@H](NC(=O)c1cccc(-c2cncc(C(=O)NC3CC3)c2)c1)C(=O)Nc1ccc(Cl)c(C(F)(F)F)c1 | 1.46 | 7.83 | 15.1 | –
4 | CC(=O)Nc1ccc(-c2ccc(C(=O)N[C@@H](C)C(=O)Nc3ccc(Cl)c(C(F)(F)F)c3)cc2)cn1 | 0.2 | 22.4 | 107 | –
5 | CCN(CC)C(=O)c1cncc(-c2ccc(C(=O)N[C@@H](C)C(=O)Nc3ccc(Cl)c(C(F)(F)F)c3)cc2)c1 | 0.011 | 59.9 | 20.2 | –
6 | Nc1ccc(-c2ccc(C(=O)N[C@H]3CN[C@@H](C(=O)Nc4ccc(Cl)c(C(F)(F)F)c4)C3)cc2)cn1 | 9.18 | 14.1 | 9.13 | –
7 | CS(=O)(=O)Nc1ccc(-c2ccc(C(=O)N[C@H]3CN[C@@H](C(=O)Nc4ccc(Cl)c(C(F)(F)F)c4)C3)cc2)cn1 | 0.15 | 36.9 | 45 | –
8 | CC(=O)Nc1ccc(-c2cccc(C(=O)N[C@H]3CN[C@@H](C(=O)Nc4ccc(Cl)c(C(F)(F)F)c4)C3)c2)cn1 | 0.49 | 24.6 | 8.71 | –
9 | CC(=O)Nc1ccc(-c2cccc(C(=O)N[C@@H](C)C(=O)Nc3ccc(Cl)c(C(F)(F)F)c3)c2)cn1 | 0.6 | 38.6 | 42.8 | –
10 | C[C@H](NC(=O)c1ccc(-c2cncc(C(=O)NC3CC3)c2)cc1)C(=O)Nc1ccc(Cl)c(C(F)(F)F)c1 | 9.38 | 4.99 | 396 | –
11 | CC(C)(C)C(=O)Nc1ccc(-c2cccc(C(=O)N[C@H]3CN[C@@H](C(=O)Nc4ccc(Cl)c(C(F)(F)F)c4)C3)c2)cn1 | 4.63 | 147 | 28 | –
12 | O=C(NC1CC1)c1cncc(-c2cccc(C(=O)N[C@H]3CN[C@@H](C(=O)Nc4ccc(Cl)c(C(F)(F)F)c4)C3)c2)c1 | 16 | 26.6 | 27.3 | –
13 | C[C@H](NC(=O)c1cccc(-c2ccc(NC(=O)C(C)(C)C)nc2)c1)C(=O)Nc1ccc(Cl)c(C(F)(F)F)c1 | 4.48 | 244 | 18.4 | –
14 | C[C@H](NC(=O)c1ccc(-c2cncc(C(=O)NCCN(C)C)c2)cc1)C(=O)Nc1ccc(Cl)c(C(F)(F)F)c1 | 6.62 | 2.28 | 4.65 | –
15 | CS(=O)(=O)Nc1ccc(-c2cccc(C(=O)N[C@H]3CN[C@@H](C(=O)Nc4ccc(Cl)c(C(F)(F)F)c4)C3)c2)cn1 | 6.48 | 16.2 | 24.6 | –
16 | C[C@H](NC(=O)c1ccc(-c2ccc(NS(C)(=O)=O)nc2)cc1)C(=O)Nc1ccc(Cl)c(C(F)(F)F)c1 | 3.77 | 9.95 | 7.24 | –
17 | CC(C)(C)C(=O)Nc1ccc(-c2ccc(C(=O)N[C@H]3CN[C@@H](C(=O)Nc4ccc(Cl)c(C(F)(F)F)c4)C3)cc2)cn1 | 2.64 | 50.3 | 11.6 | –
18 | CC(=O)Nc1ccc(-c2ccc(C(=O)N[C@H]3CN[C@@H](C(=O)Nc4ccc(Cl)c(C(F)(F)F)c4)C3)cc2)cn1 | 34.5 | 13 | 22.8 | –
19 | C[C@H](NC(=O)c1ccc(-c2ccc(NC(=O)C(C)(C)C)nc2)cc1)C(=O)Nc1ccc(Cl)c(C(F)(F)F)c1 | 0.041 | 0.53 | 7.45 | IC50 (K-562R [1]): 9.1 µM; Activity (HEK293): Non-Toxic; Activity (EA.hy 926): Non-Toxic; viability at 1 µM (K562 [5]): 74.5%; Activity (K562 [6]): 3.39%; Activity (K562 [7]): 21.11%; Activity (K562 [8]): 0.98%; viability at 10 µM (K562 [9]): 36.5%; Activity (K562 [10]): 10.03%; Activity (K562 [11]): 48.96%; Activity (K562 [12]): 4.57%; viability at 20 µM (K562 [13]): 35.9%; Activity (K562 [14]): 11.48%; Activity (K562 [15]): 50.94%; Activity (K562 [16]): 1.65%; inhibition [17]: Dose-dependent effect; inhibition [18]: Active
20 | CCN(CC)C(=O)c1cncc(-c2cccc(C(=O)N[C@@H](C)C(=O)Nc3ccc(Cl)c(C(F)(F)F)c3)c2)c1 | 0.29 | 86 | 29.9 | –
21 | C[C@H](NC(=O)c1ccc(-c2ccc(N)nc2)cc1)C(=O)Nc1ccc(Cl)c(C(F)(F)F)c1 | 0.77 | 7.51 | 5.95 | –
22 | Nc1ccc(-c2cccc(C(=O)N[C@H]3CN[C@@H](C(=O)Nc4ccc(Cl)c(C(F)(F)F)c4)C3)c2)cn1 | 12 | 103 | 20 | –
23 | CN(C)CCNC(=O)c1cncc(-c2cccc(C(=O)N[C@H]3CN[C@@H](C(=O)Nc4ccc(Cl)c(C(F)(F)F)c4)C3)c2)c1 | 2.41 | 21.7 | 19.8 | –
24 | C[C@H](NC(=O)c1cccc(-c2ccc(N)nc2)c1)C(=O)Nc1ccc(Cl)c(C(F)(F)F)c1 | 4.4 | 86.8 | 8.09 | –
25 | CCN(CC)C(=O)c1cncc(-c2ccc(C(=O)N[C@H]3CN[C@@H](C(=O)Nc4ccc(Cl)c(C(F)(F)F)c4)C3)cc2)c1 | 7.4 | 50.5 | 55.5 | –
26 | CCN(CC)C(=O)c1cncc(-c2cccc(C(=O)N[C@H]3CN[C@@H](C(=O)Nc4ccc(Cl)c(C(F)(F)F)c4)C3)c2)c1 | 3.75 | 42.7 | 24.9 | –
27 | Cc1ccc(NC(=O)c2ccc(CN3CCN(C)CC3)cc2)cc1Nc1nccc(-c2cccnc2)n1 [IMATINIB] | – | – | – | inhibition at 100 µM (K-562R [19]): 45%
28 | C[C@H](NC(=O)c1cccc(-c2cncc(C(=O)NCCN(C)C)c2)c1)C(=O)Nc1ccc(Cl)c(C(F)(F)F)c1 | 0.64 | 2.41 | 7.92 | –
29 | O=C(NC1CC1)c1cncc(-c2ccc(C(=O)N[C@H]3CN[C@@H](C(=O)Nc4ccc(Cl)c(C(F)(F)F)c4)C3)cc2)c1 | 61.2 | 39 | 65.3 | –
30 | C[C@H](NC(=O)c1cccc(-c2ccc(NS(C)(=O)=O)nc2)c1)C(=O)Nc1ccc(Cl)c(C(F)(F)F)c1 | 3.34 | 129 | 4.66 | –

Source: ChEMBL document CHEMBL5055648, “Design, synthesis, and biological evaluation of novel Bcr-AblT315I inhibitors incorporating amino acids as flexible linker” (Bioorg Med Chem, 2021)
